Bioassay records (PubChem BioAssay)
MEKK3 PB1 HTS = modulators of MEKK3-MEK5 PB1 binding, primary screen, biochemical, wildtype MEKK3, multiplex bead flow cytometry, Alexa488-MEK5; Mitogen-activated protein kinase kinase kinase 3 (Homo sapiens), Q99759; bead-based flow cytometry, Alexa488-MEK5 binding to MEKK3; actives lie on both sides; 0 = blocked by unlabeled MEK5, 100 = vehicle; binding response (% of control), % at 10 µM; 1.4% of 290,000 active;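 active = binding response more than 3 SD above or below the average of its plate-row segment, actives on both sides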;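 also: Alexa488 bead fluorescence after subtracting the streptavidin-only scavenger bead signal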
GSK3beta inhib = human GSK3beta kinase inhibitors, primary screen, biochemical, cell-free homogeneous, HTS; GST-GSK3beta kinase, ADP-Glo luminescence, 60 min; active compounds read low; activity score (negative = inhibition), % at 10 µM; 0.038% of 300,000 active;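 active = more than half of replicate wells score below -50%, meaning over 50% inhibition versus plate controls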;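 also: 0% = median DMSO wells and -100% = median GW8510 positive control wells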
Target sequence (P49841 whole entry, looked up): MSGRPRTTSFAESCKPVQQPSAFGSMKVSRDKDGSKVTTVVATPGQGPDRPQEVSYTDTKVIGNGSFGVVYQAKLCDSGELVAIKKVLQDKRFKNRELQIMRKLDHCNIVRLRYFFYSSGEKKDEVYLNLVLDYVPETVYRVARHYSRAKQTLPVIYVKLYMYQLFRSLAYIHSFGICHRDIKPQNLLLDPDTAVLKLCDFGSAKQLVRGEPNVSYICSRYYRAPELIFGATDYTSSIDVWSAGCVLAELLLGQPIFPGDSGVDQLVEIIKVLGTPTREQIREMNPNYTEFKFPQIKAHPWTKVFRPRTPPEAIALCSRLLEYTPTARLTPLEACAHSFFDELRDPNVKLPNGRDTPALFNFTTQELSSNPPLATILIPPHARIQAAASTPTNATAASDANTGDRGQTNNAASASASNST
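Test system: GST-fused GSK3beta enzyme, cell-free | Quantity: 1.6 ng GST-GSK3beta enzyme per well | Reagent: 25 µM ATP with peptide substrate | Schedule: 60 min enzyme reaction, room temperature | Signal: Luminescent ADP-Glo measurement of ADP formed | Read-out basis: Score relative to plate controls | Control set: DMSO and 20 µM GW8510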
MEKK2 mut-MEK5 = MEK5 binding signal on mutant MEKK2 PB1, primary screen, biochemical, multiplex bead flow cytometry, Alexa488-MEK5 | Alexa488-MEK5 binding to MEKK2 mutant | percent response, % at 10 µM | 0.35% of 290,000 active | AID 1530, 2009; in the data active = percent response above about 24%, passing the limit was not always enough
MEKK2wt PB1 HTS = modulators of MEK5 binding to wildtype MEKK2, primary screen, biochemical, multiplex bead flow cytometry, Alexa488-MEK5; binding response (% of control), % at 10 µM; Mitogen-activated protein kinase kinase kinase 2 (Homo sapiens), Q9Y2U5; AID 1531, 2009; 1.1% of 290,000 active; Alexa488-MEK5 binding to MEKK2 WT; actives lie on both sides; in the data active = binding response below about 67% or above about 130%
STK33 kinase inh = inhibitors of purified STK33 kinase, primary screen, biochemical, ADP-Glo luminescence, homogeneous, cell-free; Serine/threonine-protein kinase 33 (Homo sapiens), Q9BYT3; MBP phosphorylation; inhibition, % at 10 µM; 0.073% of 320,000 active; AID 2661, 2010;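 active = inhibition at or above 25%, using the most active replicate where run in duplicate; inactive = inhibition below 25%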
GSK3 alpha inh = blockers of GSK3A enzyme activity – biochemical, luminescence, cell-free homogeneous, HTS, primary screen; inhibition, % at 10 µM; 0.1% of 320,000 active; Glycogen synthase kinase-3 alpha (Homo sapiens), P49840; GSK-3 alpha kinase, ADP-Glo luminescence, 60 min;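 active = more than half of replicates show inhibition above 20%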;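 also: GST-tagged GSK-3 alpha with peptide substrate and 25 µM ATP; 0% = DMSO neutral wells and 100% = GW8510 positive control wells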
MEKK2wt confirm = modulators of MEK5 binding to wildtype MEKK2, confirmation, biochemical, single concentration, multiplex bead flow cytometry. AID 1892, 2009. shares compounds with MEKK3 PB1 HTS. Alexa488-MEK5 binding to MEKK2 WT; actives lie on both sides. 2.4% of 5,900 active. binding response (% of control), % at 10 µM; in the data active = binding response below about 16% or above about 210%; inactive = in between
MEKK2mut-MEK5 = mutant MEKK2 PB1-MEK5 binding signal retest – biochemical, single concentration, multiplex bead flow cytometry, confirmation; shares compounds with MEKK3 PB1 HTS; Alexa488-MEK5 binding to MEKK2 mutant; percent response, % at 10 µM; 2% of 5,900 active; AID 1893, 2009; in the data active = percent response mostly above about 71%, no sharp cut-off; inactive = mostly below about 38%;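 also: higher means compound restores mutant binding toward wildtype level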
MEKK3-MEK5 inh = MEKK3 wild-type PB1 binding to MEK5, inhibitors, confirmation, biochemical, bead multiplex flow cytometry, single concentration, wildtype; binding response (% of control), % at 10 µM; 1.8% of 5,900 active; Alexa488-MEK5 binding to MEKK3; active compounds read low; AID 1894, 2009; shares compounds with MEKK3 PB1 HTS;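 active = binding response below 72% of control, or above a set upper limit, though filed actives all read lower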;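 also: 100% = DMSO only wells and 0% = binding blocked by excess unlabeled MEK5; lower values mean stronger disruption of MEK5 binding to MEKK3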
Active calls of the source: *; nt = no result shown; [ ] = another dose, or the depositor's remark. Only some compounds are listed: those with a hit (about 2.1% of all), similar ones and a draw of the others.

SMILES	MEKK3 PB1 HTS	GSK3beta inhib	MEKK2 mut-MEK5	MEKK2wt PB1 HTS	STK33 kinase inh	GSK3 alpha inh	MEKK2wt confirm	MEKK2mut-MEK5	MEKK3-MEK5 inh
O=C(O)C12CC3CC(C1)CC(n1ncc(N4CCN(c5ccccc5)CC4)c(Cl)c1=O)(C3)C2	145*	-13	-1	102	-2	-1	106	2	104
CCN(CC)c1ccc(C=C2C(=O)OC(c3ccccc3)OC2=O)cc1 (stereo not given)	102	0	-4	92	1	-3	nt	nt	nt
CCOC(=O)CC1C(=O)NCCN1C(=O)c1ccc(C)cc1 (stereo not given)	94	1	-2	98	0	-1	nt	nt	nt
CC(=O)OCCCNc1cc(Sc2nc3ccccc3s2)c2nonc2c1[N+](=O)[O-]	92	0	-5	91	0	0	nt	nt	nt
Cc1ccc(NC(=O)CCN2C(=O)c3cccc4cccc(c34)C2=O)cc1	99	-1	-3	94	-2	-1	nt	nt	nt
CCN(CC)Cc1nc2c(c(=O)[nH]1)C(CC)(CC)Cc1ccccc1-2	106	0	9	117	0	2	nt	nt	nt
CCCCNC(=S)NNC(=O)c1sccc1C	101	-8	4	102	1	-4	nt	nt	nt
CN(C)CCCN(C(=O)COc1ccccc1)c1nc2c(F)cccc2s1	109	-2	0	124	0	-1	nt	nt	nt
NS(=O)(=O)c1ccc(CNC(=O)C(Cc2ccccc2)NS(=O)(=O)c2ccccc2F)cc1 (stereo not given)	102	5	1	103	-2	4	nt	nt	nt
O=C(CSC1=NS(=O)(=O)c2cc(Cl)ccc2N1)NCCc1ccccc1	nt	1	nt	nt	0	0	nt	nt	nt
OCCCCNCc1ccc(OCc2ccc(Cl)cc2)cc1	108	-2	37*	181*	-2	-2	107	3	101
CCN(CC)CC(=O)Nc1ccc2c(c1)Nc1ccccc1CC2	109	-1	13	135*	2	17	147	30	112
COc1ccc(CCNC(=O)c2cc3c(=O)n(C)c4ccccc4c3n2C)cc1OC	132*	2	31	114	-1	-4	97	-6	96
COCCOC(=O)c1c(C)oc2ccc(NS(=O)(=O)c3ccc(C)cc3)cc12	135*	-2	29	119	-1	2	102	4	105
COc1ccc(CCNC(=O)CN(c2ccc(OC)c(OC)c2)S(C)(=O)=O)cc1OC	122*	-6	5	119	-1	0	100	2	101
CCn1c(C)c(C)c2cc(C(=O)NCCCN3CCCCC3C)ccc21 (stereo not given)	103	10	41*	17*	-1	3	nt	nt	nt
COc1ccc(-n2c(=S)[nH]c3cc(C(=O)Nc4ccccc4OC)ccc3c2=O)cc1	132*	0	-1	103	1	-1	98	-1	97
O=C(Nc1cccc(C(=O)N2CCN(Cc3ccccc3)CC2)c1)c1ccccc1	93	-2	-3	91	0	0	nt	nt	nt
CCOC(=O)C(NC(=O)c1ccccc1)(Nc1cccc(C)n1)C(F)(F)F (stereo not given)	101	1	-1	101	-1	0	nt	nt	nt
CCOc1ccccc1C1C(C(=O)Nc2ccccc2OC)=C(C)Nc2nnnn21 (stereo not given)	113	-2	26*	111	-1	2	101	4	100
